The values that follow come from ChEMBL document CHEMBL1139934, “Synthesis and biological activity of imidazopyridine anticoccidial agents: part I” (Eur J Med Chem, 2007).

Assay [1] has as its system Eimeria tenella. As to the kind of experiment: Anticococcidal activity against Eimeria tenella in Chick assessed as reduction in oocyte at 25 ppm relative to control. The class given is functional. Also noted: scale not given: the % may be the effect or the level left. The essentials: (§1)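 Expanded Mini-Assay Coccidiosis (ExMAC) in chickens infected with E. tenella, E. acervulina, E. mitis and E. maxima. Compound given in the feed at the stated ppm. Efficacy for each species is scored 0 to 4 from the percent oocyst reduction relative to an untreated control. Where a compound was tested more than once, all values are reported.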

Assay [2] concerns the target cGMP-dependent protein kinase (Eimeria tenella, UniProt Q8MMZ8). As to the kind of experiment: Inhibition of Eimeria tenella cGMP-dependent protein kinase by Ten_K assay. The gist of the method: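 Ten_K (Tenella Kinase) assay measuring inhibition of E. tenella PKG enzyme activity. Result expressed as the concentration giving 50% inhibition (IC50, nM). Where a compound was tested more than once, all values are reported.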

For assay [3], the system named is Eimeria tenella. As to the kind of experiment: Anticococcidal activity against Eimeria tenella in Chick assessed as reduction in oocyte at 6.25 ppm relative to control. The format is functional. On the set-up: scale not given: the % may be the effect or the level left. The gist of the method:
as §1

Assay [4] concerns Eimeria acervulina. The assay can be described thus: Anticococcidal activity against Eimeria acervulina in Chick assessed as reduction in oocyte at 25 ppm relative to control. The class given is functional. Also noted: scale not given: the % may be the effect or the level left. The essentials:
as §1

For assay [5], the system named is Eimeria acervulina. As to the kind of experiment: Anticococcidal activity against Eimeria acervulina in Chick assessed as reduction in oocyte at 6.25 ppm relative to control. The class given is functional. On the set-up: scale not given: the % may be the effect or the level left. The gist of the method:
as §1

Assay [6] relates to Eimeria mitis. As to the kind of experiment: Anticococcidal activity against Eimeria mitis in Chick assessed as reduction in oocyte at 25 ppm relative to control. The class given is functional. Also noted: scale not given: the % may be the effect or the level left. The gist of the method: as §1
The subject of assay [7] is Eimeria maxima. The assay can be described thus: Anticococcidal activity against Eimeria maxima in Chick assessed as reduction in oocyte at 25 ppm relative to control. The class given is functional. On the set-up: scale not given: the % may be the effect or the level left. The essentials: as §1
Assay [8] concerns Eimeria maxima. The assay can be described thus: Anticococcidal activity against Eimeria maxima in Chick assessed as reduction in oocyte at 6.25 ppm relative to control. The format is functional. Also noted: scale not given: the % may be the effect or the level left. The gist of the method:
as §1

The test system of assay [9] is Eimeria tenella. The assay can be described thus: Anticococcidal activity against Eimeria tenella in Chick assessed as reduction in oocyte at 1.25 ppm relative to control. The format is functional. Also noted: scale not given: the % may be the effect or the level left. The gist of the method: as §1
The test system of assay [10] is Eimeria acervulina. As to the kind of experiment: Anticococcidal activity against Eimeria acervulina in Chick assessed as reduction in oocyte at 1.25 ppm relative to control. On the set-up: scale not given: the % may be the effect or the level left. The class given is functional. The gist of the method:
as §1

Assay [11] relates to Eimeria mitis. As to the kind of experiment: Anticococcidal activity against Eimeria mitis in Chick assessed as reduction in oocyte at 1.25 ppm relative to control. The class given is functional. Also noted: scale not given: the % may be the effect or the level left. The essentials:
as §1

The subject of assay [12] is Eimeria maxima. As to the kind of experiment: Anticococcidal activity against Eimeria maxima in Chick assessed as reduction in oocyte at 1.25 ppm relative to control. On the set-up: scale not given: the % may be the effect or the level left. The class given is functional. The gist of the method: as §1
Assay [13] has as its system Eimeria mitis. As to the kind of experiment: Anticococcidal activity against Eimeria mitis in Chick assessed as reduction in oocyte at 6.25 ppm relative to control. On the set-up: scale not given: the % may be the effect or the level left. The class given is functional. The essentials:
as §1

Assay [14] addresses cGMP-dependent protein kinase (Eimeria tenella) (UniProt Q8MMZ8). The assay can be described thus: Inhibition of Eimeria tenella cGMP-dependent protein kinase at 100 nM by Ten_K assay.
Assay [15] deals with Eimeria tenella. As to the kind of experiment: Anticococcidal activity against Eimeria tenella in Chick assessed as reduction in oocyte at 12.5 ppm relative to control. The format is functional. Also noted: scale not given: the % may be the effect or the level left. The gist of the method:
as §1

In assay [16] the test system is Eimeria acervulina. The assay can be described thus: Anticococcidal activity against Eimeria acervulina in Chick assessed as reduction in oocyte at 12.5 ppm relative to control. The class given is functional. On the set-up: scale not given: the % may be the effect or the level left. The essentials: as §1
The test system of assay [17] is Eimeria maxima. The assay can be described thus: Anticococcidal activity against Eimeria maxima in Chick assessed as reduction in oocyte at 12.5 ppm relative to control. The class given is functional. Also noted: scale not given: the % may be the effect or the level left. The gist of the method: as §1
The test system of assay [18] is Eimeria mitis. The assay can be described thus: Anticococcidal activity against Eimeria mitis in Chick assessed as reduction in oocyte at 12.5 ppm relative to control. The format is functional. Also noted: scale not given: the % may be the effect or the level left. The gist of the method: as §1
Assay [19] concerns Eimeria maxima. As to the kind of experiment: Anticococcidal activity against Eimeria maxima in Chick assessed as reduction in oocyte at 3.13 ppm relative to control. On the set-up: scale not given: the % may be the effect or the level left. The class given is functional. The essentials:
as §1

The subject of assay [20] is Eimeria tenella. As to the kind of experiment: Anticococcidal activity against Eimeria tenella in Chick assessed as reduction in oocyte at 3.13 ppm relative to control. On the set-up: scale not given: the % may be the effect or the level left. The format is functional. The gist of the method: as §1
Assay [21] deals with Eimeria acervulina. The assay can be described thus: Anticococcidal activity against Eimeria acervulina in Chick assessed as reduction in oocyte at 3.13 ppm relative to control. The format is functional. Also noted: scale not given: the % may be the effect or the level left. The gist of the method: as §1
Assay [22] deals with Eimeria mitis. The assay can be described thus: Anticococcidal activity against Eimeria mitis in Chick assessed as reduction in oocyte at 3.13 ppm relative to control. The format is functional. On the set-up: scale not given: the % may be the effect or the level left. The gist of the method: as §1
Assay [23] concerns Eimeria tenella. As to the kind of experiment: Anticococcidal activity against Eimeria tenella in Chick assessed as reduction in oocyte at 50 ppm relative to control. The format is functional. On the set-up: scale not given: the % may be the effect or the level left. The essentials:
as §1

Assay [24] concerns Eimeria acervulina. As to the kind of experiment: Anticococcidal activity against Eimeria acervulina in Chick assessed as reduction in oocyte at 50 ppm relative to control. Also noted: scale not given: the % may be the effect or the level left. The class given is functional. The essentials: as §1
The subject of assay [25] is Eimeria maxima. The assay can be described thus: Anticococcidal activity against Eimeria maxima in Chick assessed as reduction in oocyte at 50 ppm relative to control. The format is functional. Also noted: scale not given: the % may be the effect or the level left. The gist of the method: as §1
The test system of assay [26] is Eimeria mitis. The assay can be described thus: Anticococcidal activity against Eimeria mitis in Chick assessed as reduction in oocyte at 50 ppm relative to control. The format is functional. On the set-up: scale not given: the % may be the effect or the level left. The essentials:
as §1

Molecules are shown by their SMILES.

Sequence of cGMP-dependent protein kinase (Q8MMZ8 whole entry): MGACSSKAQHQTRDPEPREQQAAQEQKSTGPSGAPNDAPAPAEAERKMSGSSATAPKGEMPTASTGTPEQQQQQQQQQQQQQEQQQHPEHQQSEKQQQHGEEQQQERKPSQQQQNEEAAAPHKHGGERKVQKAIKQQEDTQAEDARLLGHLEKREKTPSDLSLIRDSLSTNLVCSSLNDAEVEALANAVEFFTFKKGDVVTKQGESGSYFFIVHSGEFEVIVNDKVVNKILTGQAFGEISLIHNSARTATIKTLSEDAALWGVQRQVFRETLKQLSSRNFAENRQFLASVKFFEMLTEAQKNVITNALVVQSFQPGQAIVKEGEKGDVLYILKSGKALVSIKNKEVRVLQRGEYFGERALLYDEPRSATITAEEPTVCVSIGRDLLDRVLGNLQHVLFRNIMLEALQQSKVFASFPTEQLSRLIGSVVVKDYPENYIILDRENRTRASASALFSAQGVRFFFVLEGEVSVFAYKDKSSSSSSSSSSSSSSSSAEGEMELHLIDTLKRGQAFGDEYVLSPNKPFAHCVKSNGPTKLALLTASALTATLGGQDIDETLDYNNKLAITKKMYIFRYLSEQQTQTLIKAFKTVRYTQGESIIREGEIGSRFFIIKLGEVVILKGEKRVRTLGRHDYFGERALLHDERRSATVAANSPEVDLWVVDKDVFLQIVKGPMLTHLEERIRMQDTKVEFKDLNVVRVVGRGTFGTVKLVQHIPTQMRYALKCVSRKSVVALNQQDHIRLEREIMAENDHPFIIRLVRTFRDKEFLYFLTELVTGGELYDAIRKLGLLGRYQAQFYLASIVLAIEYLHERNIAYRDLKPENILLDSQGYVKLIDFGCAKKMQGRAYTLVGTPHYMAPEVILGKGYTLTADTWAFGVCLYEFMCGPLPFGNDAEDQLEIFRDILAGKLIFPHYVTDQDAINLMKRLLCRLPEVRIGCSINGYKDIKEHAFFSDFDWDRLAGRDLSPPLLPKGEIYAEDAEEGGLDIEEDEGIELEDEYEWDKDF
Sequence of cGMP-dependent protein kinase (Eimeria tenella) (Q8MMZ8 2-1003 limits assumed): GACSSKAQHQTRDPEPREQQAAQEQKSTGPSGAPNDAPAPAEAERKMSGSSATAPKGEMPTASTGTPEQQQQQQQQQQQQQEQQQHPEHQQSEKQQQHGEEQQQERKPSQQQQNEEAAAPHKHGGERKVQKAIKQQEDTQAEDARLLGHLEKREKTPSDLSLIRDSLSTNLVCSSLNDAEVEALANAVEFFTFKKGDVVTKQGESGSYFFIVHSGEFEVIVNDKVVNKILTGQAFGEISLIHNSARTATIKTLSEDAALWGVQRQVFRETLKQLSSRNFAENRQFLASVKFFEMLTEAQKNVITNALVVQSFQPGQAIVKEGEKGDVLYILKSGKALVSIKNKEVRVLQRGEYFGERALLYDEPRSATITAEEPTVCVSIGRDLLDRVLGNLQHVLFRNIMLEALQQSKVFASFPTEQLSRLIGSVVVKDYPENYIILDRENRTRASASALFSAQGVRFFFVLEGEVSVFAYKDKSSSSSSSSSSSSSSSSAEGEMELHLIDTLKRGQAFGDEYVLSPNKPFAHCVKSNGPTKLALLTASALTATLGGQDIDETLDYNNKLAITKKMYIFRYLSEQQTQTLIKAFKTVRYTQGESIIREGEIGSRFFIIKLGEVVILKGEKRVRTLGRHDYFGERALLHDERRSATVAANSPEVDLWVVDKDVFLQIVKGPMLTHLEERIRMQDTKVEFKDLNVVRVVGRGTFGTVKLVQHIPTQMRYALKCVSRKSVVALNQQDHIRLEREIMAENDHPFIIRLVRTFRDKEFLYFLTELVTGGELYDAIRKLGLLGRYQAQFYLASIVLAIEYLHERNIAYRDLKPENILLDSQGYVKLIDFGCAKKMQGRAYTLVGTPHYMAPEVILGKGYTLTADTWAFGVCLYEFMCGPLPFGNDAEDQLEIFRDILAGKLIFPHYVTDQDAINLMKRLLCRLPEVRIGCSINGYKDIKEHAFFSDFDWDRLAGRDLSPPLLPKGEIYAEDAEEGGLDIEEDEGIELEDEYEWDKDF

Consider `CN(C)Cc1ccn2c(-c3nc(N)ncc3F)c(-c3ccc(F)cc3)nc2c1`, for which the Activity in the assay with Eimeria tenella [1] is reported as 80%; in the assay with Eimeria tenella [3], 80%; in the assay with Eimeria acervulina [4], 100%; in the assay on Eimeria acervulina [5], 50%; in the assay with Eimeria mitis [6], 50%; in the assay on Eimeria maxima [7], 100%. Besides, the Activity is listed as less than 50% with Eimeria maxima [8]; 80% in the assay with Eimeria tenella [9]; 100% in the assay with Eimeria acervulina [10]; less than 50% in the assay with Eimeria mitis [11]; less than 50% with Eimeria maxima [12]; less than 50% in the assay with Eimeria mitis [13]. This compound had a half-maximal inhibitory concentration (IC50) in [2] of 0.23 nM.

For the compound `CN(C)Cc1ccn2c(-c3ccnc(NS(=O)(=O)Cc4ccccc4)n3)c(-c3ccc(F)cc3)nc2c1`, the Activity in the assay on Eimeria tenella [1], in the assay on Eimeria acervulina [4], in the assay on Eimeria mitis [6] and in the assay with Eimeria maxima [7] was less than 50% each time. In assay [14], this compound registered an inhibition of 40%.

Turning to `CN(C)Cc1ccn2c(-c3ccnc(NCc4c(F)cccc4F)n3)c(-c3ccc(F)cc3)nc2c1`, the Activity with Eimeria tenella [1] was 50%; with Eimeria tenella [15], less than 50%; in the assay with Eimeria tenella [3], less than 50%; with Eimeria acervulina [4], less than 50%; in the assay with Eimeria acervulina [16], less than 50%; in the assay with Eimeria acervulina [5], less than 50%. Also, the Activity in the assay on Eimeria mitis [6] was 80%; in the assay with Eimeria maxima [7], 80%; in the assay with Eimeria maxima [17], 80%; in the assay on Eimeria maxima [8] it was 50%; in the assay with Eimeria mitis [18], less than 50%; with Eimeria mitis [13], less than 50%. In assay [2], this compound came in with a 50% inhibitory concentration (IC50) of 0.06 nM.

On to `CN(C)Cc1ccn2c(-c3ccnc(N)n3)c(-c3ccc(F)cc3)nc2c1`, for which the Activity with Eimeria tenella [1] is 80%; in the assay on Eimeria tenella [15], 80%; in the assay with Eimeria tenella [3] it was less than 50%; in the assay on Eimeria acervulina [4] it was 80%; in the assay with Eimeria acervulina [16], less than 50%; in the assay on Eimeria acervulina [5] it was less than 50%. The Activity in the assay on Eimeria mitis [6] is recorded as 80%; in the assay with Eimeria maxima [7], 80%; in the assay on Eimeria maxima [17], 80%; in the assay with Eimeria maxima [8] it was 80%; with Eimeria mitis [18] it was 80%; in the assay with Eimeria mitis [13], less than 50%. In assay [2], this compound had a concentration for half-maximal inhibition (IC50) of 0.23 nM.

With `CN(C)Cc1ccn2c(-c3ccnc(NCC4CC4)n3)c(-c3ccc(F)cc3)nc2c1`, the Activity in the assay on Eimeria tenella [1] is 80%; in the assay with Eimeria tenella [15] it was 80%; in the assay on Eimeria tenella [3] it was less than 50%; with Eimeria acervulina [4], 80%; in the assay on Eimeria acervulina [16], 80%; with Eimeria acervulina [5] it was 80%. Also, the Activity in the assay on Eimeria mitis [6] is on record as 80%; in the assay with Eimeria maxima [7], 80%; in the assay on Eimeria maxima [17] it was 80%; in the assay with Eimeria maxima [8] it was 80%; in the assay with Eimeria mitis [18], 80%; in the assay on Eimeria mitis [13], less than 50%. Besides, the half-inhibitory concentration (IC50) in assay [2] was 0.064 nM.

In the case of `CN(C)Cc1ccn2c(-c3ccnc(N)n3)c(-c3c(F)cc(F)cc3F)nc2c1`, the Activity is given as 80% in the assay on Eimeria tenella [1]; 80% in the assay with Eimeria maxima [19]; 80% with Eimeria tenella [15]; less than 50% with Eimeria tenella [3]; 50% with Eimeria tenella [20]; 80% in the assay on Eimeria acervulina [4]. Moreover, the Activity was 80% with Eimeria acervulina [16]; 50% in the assay with Eimeria acervulina [5]; less than 50% with Eimeria acervulina [21]; less than 50% with Eimeria mitis [6]; 100% in the assay on Eimeria maxima [7]; 80% in the assay on Eimeria maxima [17]. Moreover, the Activity with Eimeria maxima [8] is 50%; in the assay with Eimeria mitis [18], less than 50%; with Eimeria mitis [13] it was 50%; in the assay with Eimeria mitis [22], 50%. For the same compound, the midpoint of inhibition in assay [2], the IC50, lay at 0.52 nM.

In the case of `CCCCNc1nccc(-c2c(-c3ccc(F)cc3)nc3cc(CN(C)C)ccn23)n1`, the IC50 in [2] was determined as 2.14 nM. Also, the Activity in the assay on Eimeria tenella [23], with Eimeria acervulina [24], with Eimeria maxima [25] and with Eimeria mitis [26] was less than 50% throughout.

Turning to `Cc1cnc(N)nc1-c1c(-c2ccc(F)cc2)nc2cc(CN(C)C)ccn12`, the Activity in the assay on Eimeria tenella [1] was 80%; in the assay on Eimeria tenella [15], 80%; in the assay on Eimeria tenella [3], less than 50%; in the assay with Eimeria acervulina [4], 80%; in the assay on Eimeria acervulina [16], less than 50%; with Eimeria acervulina [5], less than 50%. Moreover, the Activity in the assay with Eimeria mitis [6] is given as 80%; with Eimeria maxima [7] it was 80%; in the assay with Eimeria maxima [17] it was 80%; in the assay with Eimeria maxima [8], 80%; in the assay on Eimeria mitis [18], 80%; in the assay with Eimeria mitis [13], less than 50%. In addition, in assay [2], the IC50 turned out to be 0.23 nM.
